Reference: ChEMBL document CHEMBL3580567 (J Med Chem, 2015)
Values after ≈ are worked out from the molar mass of the structure shown. Active and inactive are the calls of the source. The rule behind the calls is not given here.

Legend:
[1] = molecular target: T1, Melatonin receptor type 1A (Homo sapiens, UniProt P48039); assay: Displacement of 2-[125I]-iodomelatonin from human melatonin receptor-1 transfected in CHO cell membranes after 120 mins
[2] = molecular target: T2, Melatonin receptor type 1B (Homo sapiens, UniProt P49286); assay: Displacement of 2-[125I]-iodomelatonin from human melatonin receptor-2 transfected in CHO cell membranes after 120 mins
T2 sequence (P49286 whole entry): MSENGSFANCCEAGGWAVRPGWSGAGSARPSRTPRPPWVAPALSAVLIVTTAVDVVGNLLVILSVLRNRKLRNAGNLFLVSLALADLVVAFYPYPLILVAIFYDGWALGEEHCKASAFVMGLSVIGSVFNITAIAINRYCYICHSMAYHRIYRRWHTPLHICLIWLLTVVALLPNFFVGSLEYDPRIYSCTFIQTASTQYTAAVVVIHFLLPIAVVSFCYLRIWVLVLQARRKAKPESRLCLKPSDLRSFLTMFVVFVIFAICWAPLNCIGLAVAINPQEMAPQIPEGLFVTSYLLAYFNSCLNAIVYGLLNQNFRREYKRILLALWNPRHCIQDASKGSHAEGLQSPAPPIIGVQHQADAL

[3] = molecular target: T2, Melatonin receptor type 1B; assay: Agonist activity at human melatonin receptor-2 transfected in CHO cell membranes after 1 hr by GTPgammaS binding assay; type: functional
[4] = molecular target: T3, Melatonin receptor type 1B (Homo sapiens) (UniProt P49286); assay: Agonist activity at human melatonin receptor-2 transfected in CHO cell membranes after 1 hr by GTPgammaS binding assay relative to melatonin; type: functional
T3 sequence (whole entry): T2 sequence (P49286 whole entry)
How it was run: (§1)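 CHO membranes (20 µg/mL) stably expressing human MT1 or MT2 in 20 mM HEPES pH 7.4, 100 mM NaCl, 3 µM GDP, 3 mM MgCl2, 20 µg/mL saponin. Incubated with 0.2 nM [35S]GTPγS for 1 h at rt, then filtered. Non-specific binding defined with 10 µM GTPγS. Seven concentrations in duplicate; EC50 and Emax fitted.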

[5] = Thermodynamic solubility in buffer at pH 5.5 after 24 hrs by UV spectra analysis; type: physicochemical; conditions: read-out: Therm_solubility
[6] = Thermodynamic solubility in phosphate buffer at pH 7.4 after 24 hrs by UV spectra analysis; type: physicochemical; conditions: read-out: Therm_solubility
How it was run: (§2)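 Thermodynamic solubility: about 1 mg of solid was saturated in 200 µL buffer and stirred 24 h at rt at 320 rpm, then centrifuged. Supernatant was diluted with buffer-MeCN 80:20 and read by UV at its absorbance maximum. Values were quantified against a calibration line from a 10 mM DMSO stock, checked with a quality-control standard. Runs were in triplicate. The buffers were pH 7.4 phosphate 45 mM and NH4Cl for the basic pH.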

[7] = Thermodynamic solubility in NH4Cl buffer at pH 9.3 after 24 hrs by UV spectra analysis; type: physicochemical; conditions: read-out: Therm_solubility; how it was run: as §2
Homo sapiens = organism: Homo sapiens; assay: Selectivity ratio of Ki for human melatonin receptor-1 to Ki for human melatonin receptor-2
[8] = molecular target: T1, Melatonin receptor type 1A; assay: Agonist activity at human melatonin receptor-1 transfected in CHO cell membranes after 1 hr by GTPgammaS binding assay; type: functional
[9] = molecular target: T1, Melatonin receptor type 1A; assay: Agonist activity at human melatonin receptor-1 transfected in CHO cell membranes after 1 hr by GTPgammaS binding assay relative to melatonin; type: functional; how it was run: as §1
[10] = molecular target: T4, 5-hydroxytryptamine receptor 1A (Rattus norvegicus, UniProt P19327); assay: Displacement of [3H]8-OH DPAT from rat 5HT1A receptor expressed in CHO cells after 30 mins by liquid scintillation counting analysis; type: cell-based
T4 sequence (P19327 whole entry): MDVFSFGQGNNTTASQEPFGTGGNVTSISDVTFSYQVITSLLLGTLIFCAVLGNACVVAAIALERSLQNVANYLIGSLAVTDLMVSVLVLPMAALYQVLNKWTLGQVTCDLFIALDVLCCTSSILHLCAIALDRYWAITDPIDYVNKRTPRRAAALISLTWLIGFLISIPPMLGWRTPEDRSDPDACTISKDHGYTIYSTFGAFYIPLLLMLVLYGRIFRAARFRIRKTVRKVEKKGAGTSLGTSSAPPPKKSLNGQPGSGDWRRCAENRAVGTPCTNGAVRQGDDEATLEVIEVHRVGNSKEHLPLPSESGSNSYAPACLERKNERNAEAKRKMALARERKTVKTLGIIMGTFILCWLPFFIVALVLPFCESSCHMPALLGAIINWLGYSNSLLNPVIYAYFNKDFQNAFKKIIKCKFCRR

[11] = molecular target: 5-hydroxytryptamine receptor 2A (Rattus norvegicus, UniProt P14842); assay: Displacement of [3H]DOB from rat 5HT2A receptor expressed in mouse NIH/3T3 cells after 30 mins by liquid scintillation counting analysis; type: cell-based
[12] = (§3) Induction of primary neuronal stem cell differentiation derived from subgranular zone of dentate gyrus of Wistar rat hippocampus assessed as upregulation of TuJ1 expression at 10 uM incubated for 7 days followed by 48 hrs incubation in presence of serum and absence of EGF by DAPI staining-based fluorescence microscopic analysis; type: functional; conditions: Primary neuron
How it was run: (§4)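 Neurospheres came from the SGZ of the dentate gyrus of adult male Wistar rats (8-12 weeks). They were grown in DMEM/F12 with 10 ng/mL EGF, 10 ng/mL FGF and B27. After 3 days, cultures were treated with compounds for 7 days. They were then plated on poly-L-lysine coverslips for 48 h with serum and without growth factors. Cells were immunostained for TuJ1 and MAP-2 with DAPI nuclei. Positive cells were counted by fluorescence microscopy in five NS per condition over three independent experiments. Untreated cultures gave basal values.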

[13] = (§5) Induction of primary neuronal stem cell maturation derived from subgranular zone of dentate gyrus of Wistar rat hippocampus assessed as upregulation of MAP-2 expression at 10 uM incubated for 7 days by DAPI staining-based fluorescence microscopic analysis; type: functional; conditions: Primary neuron; how it was run: as §4
[14] = as §3, with “analysis in presence of melatonin receptor antagonist luzindole” for “analysis”; type: functional; conditions: Primary neuron; how it was run: as §4
[15] = as §5, with “analysis in presence of melatonin receptor antagonist luzindole” for “analysis”; type: functional, tissue-based; conditions: Primary neuron; how it was run: as §4
[16] = Solubility in the water; type: physicochemical; conditions: buffer
[17] = Permeability of the compound at 100 ug/ml after 240 mins by PAMPA; type: physicochemical; conditions: 4 h
How it was run: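 For PAMPA-BBB, the filter was coated with porcine brain lipid in dodecane (20 mg/mL). Donor compound was 100 µg/mL in PBS:ethanol 70:30, pH 7.4, and the acceptor held PBS:ethanol 70:30. Plates were incubated 240 min at 25 °C. Acceptor concentration was read by UV-Vis at five wavelengths in four wells, over at least three runs. Eleven quality-control standards were included.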

[18] = molecular target: T2, Melatonin receptor type 1B; assay: Agonist activity at human recombinant melatonin receptor-2 expressed in CHO cells assessed as decrease of cAMP level after 10 mins by HTRF assay; type: functional, cell-based
How it was run: (§6)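 Functional agonist profiling was done by CEREP on cells expressing human recombinant MT receptors. MT1 was read by cellular dielectric spectroscopy and MT2 by homogeneous time-resolved fluorescence. The protocols are those on the company website.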

[19] = molecular target: T3, Melatonin receptor type 1B (Homo sapiens); assay: Agonist activity at human recombinant melatonin receptor-2 expressed in CHO cells assessed as decrease of cAMP level after 10 mins by HTRF assay relative to melatonin; type: functional, cell-based
[20] = molecular target: T1, Melatonin receptor type 1A; assay: Agonist activity at human recombinant melatonin receptor-1 expressed in CHO cells assessed as effect on impedance by cellular dielectric spectroscopy; type: cell-based; how it was run: as §6
[21] = molecular target: T1, Melatonin receptor type 1A; assay: Agonist activity at human recombinant melatonin receptor-1 expressed in CHO cells assessed as effect on impedance by cellular dielectric spectroscopy relative to melatonin; type: cell-based

T1 sequence (P48039 whole entry): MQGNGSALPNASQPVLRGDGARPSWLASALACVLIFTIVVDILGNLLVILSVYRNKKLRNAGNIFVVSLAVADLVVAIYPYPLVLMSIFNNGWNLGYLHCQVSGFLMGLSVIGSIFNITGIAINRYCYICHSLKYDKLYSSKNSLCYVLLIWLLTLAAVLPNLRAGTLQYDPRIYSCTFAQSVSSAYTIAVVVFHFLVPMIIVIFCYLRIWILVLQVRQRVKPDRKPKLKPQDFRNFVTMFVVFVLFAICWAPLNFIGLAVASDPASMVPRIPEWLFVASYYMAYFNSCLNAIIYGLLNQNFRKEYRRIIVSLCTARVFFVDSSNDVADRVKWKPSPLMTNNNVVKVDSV
Sequence of 5-hydroxytryptamine receptor 2A (P14842 whole entry): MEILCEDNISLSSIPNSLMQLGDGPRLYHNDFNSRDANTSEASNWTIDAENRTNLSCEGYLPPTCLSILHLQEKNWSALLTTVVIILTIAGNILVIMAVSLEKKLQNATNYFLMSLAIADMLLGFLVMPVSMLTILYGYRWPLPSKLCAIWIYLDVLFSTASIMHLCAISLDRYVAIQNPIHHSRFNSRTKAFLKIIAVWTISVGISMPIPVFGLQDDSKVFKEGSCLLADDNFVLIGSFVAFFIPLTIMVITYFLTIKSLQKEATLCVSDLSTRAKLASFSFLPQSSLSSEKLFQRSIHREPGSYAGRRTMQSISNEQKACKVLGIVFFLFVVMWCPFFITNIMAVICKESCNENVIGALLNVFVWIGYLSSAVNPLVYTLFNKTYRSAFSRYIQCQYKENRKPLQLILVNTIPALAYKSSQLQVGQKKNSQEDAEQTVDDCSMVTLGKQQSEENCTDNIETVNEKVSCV

Row | SMILES | Ki [1] [nM] | Ki [2] [nM] | EC50 [3] [nM] | Emax [4] [%] | solubility thermodynamic at 24 h [6] [µM] | Ratio Ki (Homo sapiens) | EC50 [8] [nM] | Emax [9] [%] | other results
1 | COc1ccc2[nH]cc(CCc3n[nH]c(=S)o3)c2c1 | > 1000 | 530 | 1100 | 32 | 3460 (≈ 953 µg/mL) | – | – | – | solubility thermodynamic at 24 h [5]: 907 µM (≈ 250 µg/mL); solubility thermodynamic at 24 h [7]: 18700 µM (≈ 5140 µg/mL)
2 | COc1ccc2[nH]cc(CCc3ncc(C)o3)c2c1 | > 1000 | 498 | 503 | 32 | – | – | – | – | –
3 | CCn1c(CCc2c[nH]c3ccc(OC)cc23)n[nH]c1=S | > 1000 | > 1000 | – | – | 137 (≈ 41.4 µg/mL) | – | – | – | solubility thermodynamic at 24 h [5]: 131 µM (≈ 39.6 µg/mL); solubility thermodynamic at 24 h [7]: 208 µM (≈ 62.9 µg/mL)
4 | COc1ccc2[nH]cc(Cc3n[nH]c(=O)o3)c2c1 | > 1000 | 160 | > 1000 | – | – | – | – | – | –
5 | COc1ccc2[nH]cc(Cc3nnc(C)o3)c2c1 | 210 | 16 | 71 | 24 | 970 (≈ 236 µg/mL) | 10 | > 1000 | – | –
6 | C=CCNC(=O)Cc1c[nH]c2ccc(OC)cc12 | 17 | 4.9 | 132 | 70 | – | 3.5 | 525 | 64 | –
7 | COc1ccc2[nH]cc(CCc3nc(C)no3)c2c1 | > 1000 | > 1000 | – | – | – | – | – | – | –
8 | COc1ccc2[nH]cc(CCN(C)C)c2c1 [MEBUFOTENIN] | 210 | 16 | 112 | 28 | – | 10 | 257 | 62 | Ki [10]: 11 nM; Ki [11]: 92 nM
9 | COc1ccc2[nH]cc(Cc3n[nH]c(=S)o3)c2c1 | > 1000 | 535 | > 1000 | – | – | – | – | – | –
10 | COc1ccc2[nH]cc(CCNC(C)=O)c2c1 [MELATONIN] | – | – | – | – | 6640 (≈ 1540 µg/mL) | – | – | – | Activity [12]: Active; Activity [13]: Active; Activity [14]: inactive; Activity [15]: inactive; solubility [16]: 400 µM (≈ 92.9 µg/mL)
11 | COc1ccc2cccc(CCNC(C)=O)c2c1 [AGOMELATINE] | – | – | – | – | 804 (≈ 196 µg/mL) | – | – | – | –
12 | COc1ccc2[nH]cc(Cc3nc(C)no3)c2c1 | 170 | 44 | 295 | 48 | 1160 (≈ 283 µg/mL) | 3.9 | 711 | 16 | –
13 | C#CCNC(=O)CCc1c[nH]c2ccc(OC)cc12 | – | – | – | 99 | – | 5 | – | 106 | Activity [12]: Active; Activity [13]: inactive
14 | CCNc1nnc(Cc2c[nH]c3ccc(OC)cc23)s1 | > 1000 | 17 | 110 | 35 | 1420 (≈ 409 µg/mL) | > 500 | – | – | solubility thermodynamic at 24 h [5]: 1720 µM (≈ 495 µg/mL); solubility thermodynamic at 24 h [7]: 1440 µM (≈ 414 µg/mL); Activity [12]: Active
15 | C=CCNC(=O)CCc1c[nH]c2ccc(OC)cc12 | 2.5 | 0.45 | 11 | 88 | – | 5.5 | 204 | 92 | –
16 | CC(=O)NCCc1c(Cc2ccccc2)[nH]c2ccccc12 | – | – | – | – | – | – | – | – | Activity [12]: inactive
17 | COc1ccc2[nH]cc(CCc3nnco3)c2c1 | 570 | 68 | 457 | 25 | – | 8.6 | > 1000 | – | –
18 | COc1ccc2[nH]cc(Cc3ncc(C)o3)c2c1 | 280 | > 1000 | – | – | – | – | 989 | 23 | –
19 | COc1ccc2[nH]cc(Cc3n[nH]c(=O)n3C)c2c1 | > 1000 | 560 | > 1000 | – | – | – | – | – | –
20 | CCn1c(Cc2c[nH]c3ccc(OC)cc23)n[nH]c1=S | > 1000 | 220 | > 1000 | – | – | – | – | – | –
21 | COc1ccc2[nH]cc(CCc3n[nH]c(=O)n3C)c2c1 | > 1000 | > 1000 | – | – | 1100 (≈ 301 µg/mL) | – | – | – | solubility thermodynamic at 24 h [5]: 860 µM (≈ 234 µg/mL); solubility thermodynamic at 24 h [7]: 1410 µM (≈ 383 µg/mL)
22 | COc1ccc2[nH]cc(CCc3n[nH]c(=O)o3)c2c1 | 35 | 4 | 29 | 30 | 2100 (≈ 544 µg/mL) | 10 | 326 | 26 | solubility thermodynamic at 24 h [5]: 1410 µM (≈ 365 µg/mL); solubility thermodynamic at 24 h [7]: 7920 µM (≈ 2050 µg/mL); Activity [12]: Active; Activity [13]: Active; Activity [14]: inactive; Activity [15]: inactive; permeability [17]: permeable; EC50 [18]: 5.5 nM; Emax [19]: 97%; EC50 [20]: 48 nM; Emax [21]: 100%
23 | C#CCNC(=O)Cc1c[nH]c2ccc(OC)cc12 | 14 | 3.8 | 81 | 82 | – | 3.6 | 289 | 67 | –
